ChEMBL document CHEMBL4706680, “Small-Molecule HSP27 Inhibitor Abolishes Androgen Receptors in Glioblastoma” (J Med Chem, 2021)
Calls of active or inactive are those of the source. The rule behind the calls is not given here.

How the values were obtained:
[1] = target: Heat shock protein beta-1 (Homo sapiens) (UniProt P04792); assay: Inhibition of HSP27 in human T98G cells assessed as downregulation of androgen receptor by Western blot analysis; type: cell-based; conditions: dose 25-100 nM
Summary of the method: (§1)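 Cells were treated in six-well plates (with or without MG132 where stated), then lysed in RIPA with protease inhibitors. 50 μg protein was run on 10% SDS-PAGE and transferred to PVDF. Membranes were blocked in 5% milk/TBS-T, probed with AR or AR-V7 antibodies overnight at 4 °C, and detected by chemiluminescence. Densitometry was used; n = 3.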

U-87 MG = assay: Antiproliferative activity against human U87 cells assessed as reduction in cell viability incubated for 48 hrs by MTT assay; type: functional, cell-based, U-87MG ATCC
Summary of the method: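 MTT assay; 3000 cells/well in RPMI 1640 or DMEM with 10% FBS, seeded 24 h, then exposed 48 h to a range of concentrations in DMSO (final ≤0.1%); vehicle controls. MTT 1 mg/mL for 2 h at 37 °C, dye dissolved in DMSO, absorbance 570 nm; eight replicates; IC50 by nonlinear regression.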

[2] = target: Heat shock protein beta-1 (Homo sapiens) (UniProt P04792); assay: Inhibition of HSP27 in human U87 cells assessed as downregulation of androgen receptor by Western blot analysis; type: cell-based; conditions: dose 25-100 nM; summary of the method: as §1
[3] = target: Heat shock protein beta-1 (Homo sapiens) (UniProt P04792); assay: Inhibition of HSP27 in human T98G cells assessed as reduction in AR-V7 expression by Western blot analysis; type: cell-based; conditions: dose 25-100 nM; summary of the method: as §1
[4] = target: Heat shock protein beta-1 (Homo sapiens) (UniProt P04792); assay: Inhibition of HSP27 in human U87 cells assessed as reduction in AR expression level at 50 to 100 nM in presence of MG132 by Western blot analysis; type: cell-based; conditions: dose 50-100 nM; summary of the method: as §1
[5] = target: Heat shock protein beta-1 (Homo sapiens) (UniProt P04792); assay: Inhibition of HSP27 in human T98G cells assessed as reduction in wild type AR expression level at 50 to 100 nM in presence of MG132 by Western blot analysis; type: cell-based; conditions: dose 50-100 nM; summary of the method: as §1
[6] = target: Heat shock protein beta-1 (Homo sapiens) (UniProt P04792); assay: Inhibition of HSP27 in human T98G cells assessed as induction of AR degradation at 25 to 100 nM by Western blot analysis; type: cell-based; conditions: dose 25-100 nM; summary of the method: as §1

Heat shock protein beta-1 (Homo sapiens), sequence (P04792 whole entry): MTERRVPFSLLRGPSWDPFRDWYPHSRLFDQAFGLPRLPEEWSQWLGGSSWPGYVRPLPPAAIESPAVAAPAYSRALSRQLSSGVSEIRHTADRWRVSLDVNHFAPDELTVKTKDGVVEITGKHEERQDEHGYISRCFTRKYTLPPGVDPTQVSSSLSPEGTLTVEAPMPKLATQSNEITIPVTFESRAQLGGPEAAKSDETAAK

inhibition [1]: Dose-dependent effect
IC50 (U-87 MG): 4.78 nM
inhibition [2]: Dose-dependent effect
inhibition [3]: Dose-dependent effect
inhibition [4]: inactive
inhibition [5]: inactive
inhibition [6]: Active
Structure (SMILES): COc1ccc(C(=O)Nc2ccc(NS(C)(=O)=O)c(OCc3cc(OC)ccc3OC)c2)cc1
